Results filed as inconclusive are left out.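 The calls were made as follows, unless noted: active = growth inhibition above 25% in both replicates, a cutoff set 3 SD above the mean; inconclusive = above 25% in only one replicate; inactive = the rest.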
Columns and labels:
[1] = OD615 S. cerevisiae growth inhibition, permissive medium, pilot counter-assay, permissive growth control for S. cerevisiae lifespan shortening project (AID 705); conditions: OD615, 24 h, at 10 µM, active compounds read high
Summary of the method: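 System: Engineered DeaD yeast | Buffer or medium: SC raffinose/galactose permissive medium | Incubation: Cells pre-grown 4 h, then 24 h compound exposure, 30 °C humidified | Measured by: Absorbance (optical density) at 615 nm | Read-out: Reduction in yeast growth (OD615)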

[2] = Restrictive medium S. cerevisiae growth inhibition, OD615, pilot screen of yeast lifespan reduction project, restrictive growth control (AID 706;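 active = growth inhibition above a set limit, 3 SD over mean compound inhibition, in both replicates, cut at about 43% in these data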;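 also: modified DeaD lifespan yeast strain shifted to restrictive glucose medium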); conditions: OD615, 48 h, at 10 µM, active compounds read high
Summary of the method: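 Material: modified S. cerevisiae; Medium: glucose-based CSMM-D restrictive medium; Compound dosing: one concentration, 10 µM final, 0.25% DMSO; Incubation: 48 h compound exposure at 30 °C; Measured by: OD615.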

[3] = viability gain of MRP-1-high H69AR cells under doxorubicin, pilot screen, MRP-1 activator project, CellTiter-Glo, duplicate (AID 807;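 active = viability increase at or above a cutoff of the median across tested compounds plus 3 SD, cut at about 8.5% in these data, passing the limit was not always enough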;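 also: compound pretreatment 18-22 h then 72 h combined with doxorubicin; 0% = doxorubicin alone and 100% = vehicle without doxorubicin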); conditions: H69AR viability with doxorubicin, CellTiter-Glo luminescence; at 10 µM; active compounds read high
[4] = growth suppression of beta-catenin knockout HCT116, pilot screen, human colon tumor cells (AID 823;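 active = cell viability at or below a set limit in both duplicate runs, the limit being the all-compound median minus 4 SD, cut at about 23% in these data, passing the limit was not always enough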;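 also: 0% = wells killed by 20 µM Hyamine and 100% = untreated DMSO cell wells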); conditions: CellTiter-Glo, 60 h, at 10 µM, active compounds read low
[5] = growth suppression of PTEN-deleted HCT116, pilot screen, cell-based, HCT116 clonal line, CellTiter-Glo (AID 824;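 active = viability at or below 27.92% in each of two runs, the all-compound median minus 4 SD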;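 also: 0% = 20 µM Hyamine control and 100% = vehicle cell control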); conditions: 60 h, at 10 µM, active compounds read low
[6] = inhibitors of the yeast RAM network, pilot screen, dse1pr::URA3 reporter, 5-FOA selection (AID 869;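 active = inhibition over a set limit, the all-compound mean plus 3 SD, in both replicate runs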;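 also: 0% = DMSO wells with no growth and 100% = 10 µM 1-NA-PP1 with full growth; RAM network block rescues cells from 5-FOA so hits raise OD615 growth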); conditions: S. cerevisiae dse1pr::URA3 5-FOA growth, OD615, 2 d; at 10 µM; active compounds read high; strain carries analog-sensitive mutant Cbk1 kinase
[7] = RAM signaling pathway blockade in yeast – S. cerevisiae, Pdr1DBD-CYC8 efflux-inhibited sensitized strain, primary screen (AID 1298;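 active = RAM network inhibition above 8.4% in each of two replicates, 3 SD over the compound average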;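 also: 0% = DMSO untreated cells without growth and 100% = 10 µM 1-NA-PP1 full growth; higher means more yeast growth rescued from 5-FOA killing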); conditions: S. cerevisiae cbk1-as DSE1-URA3 strain, 5-FOA growth OD615, 2 d; at 50 µM; active compounds read high

COc1ccc(Cl)cc1N(CC(=O)Nc1ccc2c(c1)OCCO2)S(C)(=O)=O
inactive: growth inhibition [1] -2.33% | growth inhibition [2] 0.055% | viability increase [3] -2.78% | viability [4] 92.7% | viability [5] 89.4% | inhibition [6] 3.33% | RAM network inhibition [7] 2.8%

O=C1c2ccccc2C(O)N1Cc1ccc2c(c1)OCO2 (centres undefined)
inactive: growth inhibition [1] 4.13% | growth inhibition [2] -0.895% | viability increase [3] -0.74% | viability [4] 103% | viability [5] 106% | inhibition [6] 0.38% | RAM network inhibition [7] 1.6%

Cc1cc(NC(=O)CSc2cn(C)c3ccccc23)no1
inactive: growth inhibition [1] -8.73% | growth inhibition [2] 4.95% | viability increase [3] -2.87% | viability [4] 97.6% | viability [5] 99.1% | inhibition [6] 0.48% | RAM network inhibition [7] 1.44%

CCOC(=O)C1C(c2cccc(Cl)c2Cl)NC(=O)NC1(O)C(F)(F)F (centres undefined)
inactive: growth inhibition [1] -5.62% | growth inhibition [2] -7.31% | viability increase [3] -2.19% | viability [4] 94.8% | viability [5] 96.9% | inhibition [6] 1.15% | RAM network inhibition [7] 7.71%

O=C(NCc1ccccn1)c1cc2ccccn2n1
inactive: growth inhibition [1] -2.5% | growth inhibition [2] 0.82% | viability increase [3] -0.01% | viability [4] 104% | viability [5] 102% | inhibition [6] 0.245% | RAM network inhibition [7] 3.25%

CCOC(=O)N1CCN(C(=O)Cn2ncc3c2-c2ccccc2OC3)CC1
inactive: growth inhibition [1] -14% | growth inhibition [2] -8.46% | viability increase [3] -1.16% | viability [4] 102% | viability [5] 95.9% | inhibition [6] 0.82% | RAM network inhibition [7] -1.43%

CCCCCn1c(CNC(C)=O)nc2ccccc21
inactive: growth inhibition [1] -11.1% | growth inhibition [2] -13.2% | viability increase [3] 0.03% | viability [4] 93.5% | viability [5] 97.7% | inhibition [6] 0.54% | RAM network inhibition [7] 7.59%

O=C(Cn1c(=O)oc2cc(S(=O)(=O)N3CCc4ccccc43)ccc21)N1CCCCC1
inactive: growth inhibition [1] -2.98% | growth inhibition [2] -7.46% | viability increase [3] -2.88% | viability [4] 98.1% | viability [5] 80.5% | inhibition [6] -0.125% | RAM network inhibition [7] 2.79%

COc1ccc(Cc2nnc(SC)[nH]c2=O)cc1OC
inactive: growth inhibition [1] 0.615% | growth inhibition [2] -16.6% | viability increase [3] -1.67% | viability [4] 101% | viability [5] 99.4% | inhibition [6] 0.225% | RAM network inhibition [7] 1.41%

Cn1cccc1Cc1nnc(SCC(=O)NC2CCCCC2)n1-c1ccc(F)cc1
inactive: growth inhibition [1] 1.67% | growth inhibition [2] -4.1% | viability increase [3] -1.86% | viability [4] 95.4% | viability [5] 96.7% | inhibition [6] 1.08% | RAM network inhibition [7] 4.28%

Cc1cc(C)cc(N(CC(=O)N2CCc3ccccc32)S(=O)(=O)c2c(C)noc2C)c1
inactive: growth inhibition [1] -11.2% | growth inhibition [2] -5.73% | viability increase [3] -4.52% | viability [4] 90.4% | viability [5] 89.9% | inhibition [6] 2.83% | RAM network inhibition [7] 0.55%

O=C(CNC(=O)c1cnccn1)Nc1ccc(F)c(F)c1F
inactive: growth inhibition [1] -8.69% | growth inhibition [2] 2.7% | viability increase [3] 1.31% | viability [4] 99.9% | viability [5] 92.8% | inhibition [6] 2.68% | RAM network inhibition [7] 7.87%

CCN1CCN(CCCNC(=O)Cn2cc3c(n2)CCCC3)CC1
inactive: growth inhibition [1] -5.34% | growth inhibition [2] 0.355% | viability increase [3] -1.2% | viability [4] 108% | viability [5] 97.2% | inhibition [6] 0.945% | RAM network inhibition [7] 0.76%

CCCOc1ccc(NC(=O)c2c(-c3ccccc3)noc2C)cc1
inactive: growth inhibition [1] -3.83% | growth inhibition [2] -7.54% | viability increase [3] -1.84% | viability [4] 103% | viability [5] 90.5% | inhibition [6] 1.34% | RAM network inhibition [7] 2.96%

Cc1oc(-c2ccccc2)nc1CS(=O)CC(=O)N1CCc2ccccc2C1 (centres undefined)
inactive: growth inhibition [1] 5.38% | growth inhibition [2] 22.9% | viability increase [3] -2.89% | viability [4] 97.8% | viability [5] 99.8% | inhibition [6] 1.62% | RAM network inhibition [7] 1.69%

O=C(Cc1cc(=O)[nH]c(=O)[nH]1)NCCN1CCOCC1
inactive: growth inhibition [1] 4.2% | growth inhibition [2] 10.4% | viability increase [3] 1.08% | viability [4] 102% | viability [5] 98.6% | inhibition [6] 0.35% | RAM network inhibition [7] 5.04%

O=C(NCC1CCCO1)NC1(C(F)(F)F)Oc2ccccc2O1 (centres undefined)
inactive: growth inhibition [1] -24.1% | growth inhibition [2] -16% | viability increase [3] -7.32% | viability [4] 60.8% | viability [5] 67.1% | inhibition [6] 1.9% | RAM network inhibition [7] 2.09%

Source: PubChem BioAssay
